ChEMBL document CHEMBL3352530, “Nitrogen-containing dihydro-β-agarofuran derivatives from Tripterygium wilfordii” (J Nat Prod, 2014)

Columns and labels:
[1] = system: PBMC; experiment: Immunosuppressive activity in anti-CD3/anti-CD28-induced human PBMC after 96 hrs by flow cytometry; type: functional, cell-based
How it was run: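 Healthy-donor PBMCs isolated by Lymphoprep density-gradient centrifugation, held in complete medium at 10⁶ cells/mL. Stimulated with plate-bound anti-CD3 (2 μg/mL) plus soluble anti-CD28 (1 μg/mL) monoclonal antibodies. Incubated 96 h with varying compound concentrations in DMSO (less than 0.025%) or vehicle alone. Proliferation measured by flow cytometry.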

[2] = system: PBMC; experiment: Cytotoxicity against human PBMC after 96 hrs by flow cytometry; type: cell-based
How it was run: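 PBMCs isolated from healthy donors by Lymphoprep density-gradient centrifugation and resuspended in complete medium. Cells at 10⁶ cells/mL incubated without stimulation for 96 h with different concentrations of compound or vehicle alone. Cell survival read by flow cytometry.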

| SMILES | IC50 [1] | IC50 [2] |
| --- | --- | --- |
| CC(=O)OC[C@]12[C@H](OC(C)=O)[C@H](OC(C)=O)[C@@H]3[C@@H](O)[C@@]14O[C@@]3(C)COC(=O)c1cccnc1[C@@H](C)[C@H](C)C(=O)O[C@@H]([C@H](OC(=O)c1ccccc1)[C@@H]2OC(C)=O)[C@]4(C)O | 32.9 µM | 56.3 µM |
| CC(=O)OC[C@]12[C@H](OC(C)=O)[C@H](OC(C)=O)[C@@H]3[C@@H](OC(C)=O)[C@@]14O[C@@]3(C)COC(=O)c1cccnc1CCC(C)(O)C(=O)O[C@@H]([C@H](OC(C)=O)[C@@H]2OC(C)=O)[C@]4(C)O (some centres not stated) [ALATUSININE] | 45.9 µM | 75.7 µM |
| CC(=O)OC[C@]12[C@H](OC(C)=O)[C@H](OC(C)=O)[C@@H]3[C@@H](OC(C)=O)[C@@]14O[C@@]3(C)COC(=O)c1cccnc1CC[C@](C)(OC(=O)c1ccoc1)C(=O)O[C@@H]([C@H](OC(=O)c1ccoc1)[C@@H]2OC(C)=O)[C@]4(C)O | 4.95 µM | 26.4 µM |
| CC(=O)O[C@@H]1[C@@H]2[C@@H](OC(C)=O)[C@@]34O[C@@]2(C)COC(=O)c2cccnc2CC[C@](C)(OC(=O)c2ccoc2)C(=O)O[C@@H]([C@H](O)[C@H](O)[C@@]3(CO)[C@@H]1O)[C@]4(C)O | 8.67 µM | > 100 µM |
| COc1c(C)c2c(c(O)c1C/C=C(\C)CCC(=O)O)C(=O)OC2 [MYCOPHENOLIC ACID] | 0.18 µM | > 100 µM |
| CC1(C)O[C@]23[C@H](OC(=O)c4cccnc4)[C@H]1C[C@@H](OC(=O)/C=C\c1ccccc1)[C@]2(CO)[C@@H](OC(=O)c1ccccc1)CC[C@]3(C)O | 24.7 µM | 57.6 µM |
